Calls of active or inactive are those of the source.
Experiments:
MCF7 = assay: Cytotoxicity against human MCF7 cells after 96 hrs by SRB assay; format: functional, cell-based; conditions: MCF7, 96 h
How it was run: (§1)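 EC50 from sulforhodamine B assay after 96 h exposure. Each value is averaged from three independent experiments, each run in triplicate, with 95% confidence interval. Assay cut-off 30 µM.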

518A2 = assay: Cytotoxicity against human 518A2 cells after 96 hrs by SRB assay; format: functional, cell-based; conditions: 518A2, 96 h; how it was run: as §1
NIH3T3 = assay: Cytotoxicity against mouse NIH/3T3 cells after 96 hrs by SRB assay; format: cell-based; conditions: NIH3T3, 96 h; how it was run: as §1
HT-29 = assay: Cytotoxicity against human HT-29 cells after 96 hrs by SRB assay; format: functional, cell-based; conditions: HT-29, 96 h; how it was run: as §1
8505C = assay: Cytotoxicity against human 8505C cells after 96 hrs by SRB assay; format: functional, cell-based; how it was run: as §1
A549 = assay: Cytotoxicity against human A549 cells after 96 hrs by SRB assay; format: functional, cell-based; conditions: A549, 96 h; how it was run: as §1
A2780 [1] = assay: Cytotoxicity against human A2780 cells after 96 hrs by SRB assay; format: functional, cell-based; conditions: A2780, 96 h; how it was run: as §1
[2] = Drug uptake in mitochondria of human A2780 cells at 0.1 uM after 24 hrs by fluorescence and light microscopy; format: ADME
How it was run: (§2)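 Approx. 800,000 A2780 cells grown 24 h in 25 cm² flasks. Medium then replaced with compound-containing medium at 0.1 µM, or blank medium as control, for 24 h. Cells collected, centrifuged at 1200 rpm and 4 °C, and washed in PBS. Live cells stained with Hoechst 33342 (DNA) and rhodamine 123 (mitochondria), then imaged by fluorescence and light microscopy.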

A2780 [3] = assay: Induction of apoptosis in human A2780 cells at 0.1 to 0.4 uM after 24 hrs by annexin V/propidium iodide staining-based flow cytometric method relative to control; format: functional, cell-based
How it was run: (§3)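 A2780 cells treated at 0.1 µM, and at up to 0.4 µM, compared with untreated control. Stained with annexin V/propidium iodide and quantified by FACS.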

A2780 [4] = assay: Induction of morphological changes in human A2780 cells at 0.1 uM after 24 hrs by rhodamine 123/Hoechst 33342 staining-based fluorescence microscopic method; format: functional, cell-based; how it was run: as §2
A2780 [5] = assay: Induction of necrosis in human A2780 cells at 0.1 uM after 24 hrs by annexin V/propidium iodide staining-based flow cytometric method relative to control; format: functional, cell-based; how it was run: as §3
[6] = Selectivity factor, ratio of EC50 for mouse NIH/3T3 cells to EC50 for human A2780 cells

SMILES: CC1(C)CC[C@]2(C(=O)O)CC[C@]3(C)C(=CC[C@@H]4[C@@]5(C)CC[C@H](O)C(C)(C)[C@@H]5CC[C@]43C)[C@@H]2C1 [OLEANOLIC_ACID]
- EC50 (MCF7): > 30000 nM
- EC50 (518A2): > 30000 nM
- EC50 (NIH3T3): > 30000 nM
- EC50 (HT-29): > 30000 nM
- EC50 (8505C): > 30000 nM
- EC50 (A549): > 30000 nM

SMILES: CC(=O)O[C@@H]1C[C@]2(C)[C@H]3CC=C4[C@@H]5CC(C)(C)CC[C@]5(C(=O)N5CCNCC5)CC[C@@]4(C)[C@]3(C)CC[C@H]2C(C)(C)[C@H]1OC(C)=O
- EC50 (MCF7): 1000 nM
- EC50 (A2780 [1]): 1900 nM
- EC50 (NIH3T3): 3200 nM
- EC50 (HT-29): 1600 nM
- EC50 (A549): 1500 nM

SMILES: CC(=O)O[C@H]1CC[C@]2(C)[C@H]3CC[C@@H]4[C@H]5[C@H](C(C)=O)CC[C@]5(C(=O)N5CCNCC5)CC[C@@]4(C)[C@]3(C)CC[C@H]2C1(C)C
- EC50 (MCF7): 2800 nM
- EC50 (A2780 [1]): 3100 nM
- EC50 (518A2): 2700 nM
- EC50 (NIH3T3): 700 nM
- EC50 (HT-29): 2400 nM
- EC50 (8505C): 3700 nM
- EC50 (A549): 3900 nM

SMILES: CCN(CC)c1ccc2c(-c3ccccc3C(=O)O)c3ccc(=[N+](CC)CC)cc-3oc2c1 [RHODAMINE]
- EC50 (MCF7): > 30000 nM
- EC50 (A2780 [1]): > 30000 nM
- EC50 (518A2): > 30000 nM
- EC50 (NIH3T3): > 30000 nM
- EC50 (HT-29): > 30000 nM
- EC50 (8505C): > 30000 nM
- EC50 (A549): > 30000 nM

SMILES: CCN(CC)c1ccc2c(-c3ccccc3C(=O)N3CCN(C(=O)[C@]45CC[C@@H](C(C)=O)[C@@H]4[C@H]4CC[C@@H]6[C@@]7(C)CC[C@H](OC(C)=O)C(C)(C)[C@@H]7CC[C@@]6(C)[C@]4(C)CC5)CC3)c3ccc(=[N+](CC)CC)cc-3oc2c1
- EC50 (MCF7): 70 nM
- EC50 (A2780 [1]): 36 nM
- EC50 (518A2): 100 nM
- EC50 (NIH3T3): 171 nM
- EC50 (HT-29): 99 nM
- EC50 (8505C): 145 nM
- EC50 (A549): 131 nM

SMILES: CC1(C)[C@@H](O)CC[C@]2(C)[C@H]3C(=O)C=C4[C@@H]5C[C@@](C)(C(=O)O)CC[C@]5(C)CC[C@@]4(C)[C@]3(C)CC[C@@H]12 [ENOXOLONE]
- EC50 (MCF7): > 30000 nM
- EC50 (A2780 [1]): > 30000 nM
- EC50 (518A2): > 30000 nM
- EC50 (NIH3T3): 18700 nM
- EC50 (HT-29): > 30000 nM
- EC50 (8505C): > 30000 nM
- EC50 (A549): > 30000 nM

SMILES: C=C(C)[C@@H]1CC[C@]2(C(=O)N3CCNCC3)CC[C@]3(C)[C@H](CC[C@@H]4[C@@]5(C)CC[C@H](OC(C)=O)C(C)(C)[C@@H]5CC[C@]43C)[C@@H]12
- EC50 (MCF7): 1400 nM
- EC50 (A2780 [1]): 1900 nM
- EC50 (518A2): 1500 nM
- EC50 (NIH3T3): 900 nM
- EC50 (HT-29): 1000 nM
- EC50 (8505C): 2200 nM
- EC50 (A549): 2200 nM

SMILES: CC1(C)CC[C@]2(C(=O)O)CC[C@]3(C)C(=CC[C@@H]4[C@@]5(C)C[C@@H](O)[C@H](O)C(C)(C)[C@@H]5CC[C@]43C)[C@@H]2C1 [MASLINIC ACID]
- EC50 (MCF7): > 30000 nM
- EC50 (A2780 [1]): 19500 nM
- EC50 (518A2): 13700 nM
- EC50 (NIH3T3): 21100 nM
- EC50 (HT-29): 28800 nM
- EC50 (8505C): 17000 nM
- EC50 (A549): 23400 nM

SMILES: C=C(C)[C@@H]1CC[C@]2(C(=O)O)CC[C@]3(C)[C@H](CC[C@@H]4[C@@]5(C)CC[C@H](O)C(C)(C)[C@@H]5CC[C@]43C)[C@@H]12 [BETULINIC ACID]
- EC50 (518A2): 9400 nM
- EC50 (NIH3T3): 16100 nM

SMILES: CC(=O)O[C@H]1CC[C@]2(C)[C@H]3CC=C4[C@@H]5[C@@H](C)[C@H](C)CC[C@]5(C(=O)N5CCNCC5)CC[C@@]4(C)[C@]3(C)CC[C@H]2C1(C)C
- EC50 (MCF7): 2000 nM
- EC50 (A2780 [1]): 2100 nM
- EC50 (518A2): 2600 nM
- EC50 (NIH3T3): 2100 nM
- EC50 (HT-29): 1900 nM
- EC50 (8505C): 3500 nM
- EC50 (A549): 3200 nM

SMILES: C[C@H]1[C@H](C)CC[C@]2(C(=O)O)CC[C@]3(C)C(=CC[C@@H]4[C@@]5(C)CC[C@H](O)C(C)(C)[C@@H]5CC[C@]43C)[C@H]12 [URSOLIC ACID]
- EC50 (518A2): 14700 nM
- EC50 (NIH3T3): 18700 nM

SMILES: CC(=O)[C@@H]1CC[C@]2(C(=O)O)CC[C@]3(C)[C@H](CC[C@@H]4[C@@]5(C)CC[C@H](O)C(C)(C)[C@@H]5CC[C@]43C)[C@@H]12 [PLATANIC ACID]
- EC50 (MCF7): > 30000 nM
- EC50 (A2780 [1]): > 30000 nM
- EC50 (518A2): > 30000 nM
- EC50 (HT-29): > 30000 nM
- EC50 (8505C): > 30000 nM
- EC50 (A549): > 30000 nM

SMILES: CC(=O)O[C@H]1CC[C@]2(C)[C@H]3C(=O)C=C4[C@@H]5C[C@@](C)(C(=O)N6CCNCC6)CC[C@]5(C)CC[C@@]4(C)[C@]3(C)CC[C@H]2C1(C)C
- EC50 (MCF7): 8400 nM
- EC50 (A2780 [1]): 8200 nM
- EC50 (518A2): 9400 nM
- EC50 (NIH3T3): 8700 nM
- EC50 (HT-29): 4500 nM
- EC50 (8505C): 10000 nM
- EC50 (A549): 10500 nM

SMILES: CC(=O)O[C@H]1CC[C@]2(C)[C@H]3CC=C4[C@@H]5CC(C)(C)CC[C@]5(C(=O)N5CCNCC5)CC[C@@]4(C)[C@]3(C)CC[C@H]2C1(C)C
- EC50 (MCF7): 1700 nM
- EC50 (A2780 [1]): 1700 nM
- EC50 (518A2): 2700 nM
- EC50 (NIH3T3): 1700 nM
- EC50 (HT-29): 1300 nM
- EC50 (8505C): 3800 nM
- EC50 (A549): 2300 nM

SMILES: CCN(CC)c1ccc2c(-c3ccccc3C(=O)N3CCN(C(=O)[C@]45CC[C@@H](C)[C@H](C)[C@H]4C4=CC[C@@H]6[C@@]7(C)CC[C@H](OC(C)=O)C(C)(C)[C@@H]7CC[C@@]6(C)[C@]4(C)CC5)CC3)c3ccc(=[N+](CC)CC)cc-3oc2c1
- EC50 (MCF7): 75 nM
- EC50 (A2780 [1]): 38 nM
- EC50 (518A2): 47 nM
- EC50 (NIH3T3): 137 nM
- EC50 (HT-29): 83 nM
- EC50 (8505C): 47 nM
- EC50 (A549): 140 nM

SMILES: CCN(CC)c1ccc2c(-c3ccccc3C(=O)N3CCN(C(=O)[C@]45CCC(C)(C)C[C@H]4C4=CC[C@@H]6[C@@]7(C)CC[C@H](OC(C)=O)C(C)(C)[C@@H]7CC[C@@]6(C)[C@]4(C)CC5)CC3)c3ccc(=[N+](CC)CC)cc-3oc2c1
- EC50 (MCF7): 62 nM
- EC50 (A2780 [1]): 32 nM
- EC50 (518A2): 43 nM
- EC50 (NIH3T3): 137 nM
- EC50 (HT-29): 91 nM
- EC50 (8505C): 45 nM
- EC50 (A549): 120 nM

SMILES: C=C(C)[C@@H]1CC[C@]2(C(=O)N3CCN(C(=O)c4ccccc4-c4c5ccc(=[N+](CC)CC)cc-5oc5cc(N(CC)CC)ccc45)CC3)CC[C@]3(C)[C@H](CC[C@@H]4[C@@]5(C)CC[C@H](OC(C)=O)C(C)(C)[C@@H]5CC[C@]43C)[C@@H]12
- EC50 (MCF7): 81 nM
- EC50 (A2780 [1]): 50 nM
- EC50 (518A2): 46 nM
- EC50 (NIH3T3): 208 nM
- EC50 (HT-29): 151 nM
- EC50 (8505C): 62 nM
- EC50 (A549): 176 nM

SMILES: CCN(CC)c1ccc2c(-c3ccccc3C(=O)N3CCN(C(=O)[C@]45CCC(C)(C)C[C@H]4C4=CC[C@@H]6[C@@]7(C)C[C@@H](OC(C)=O)[C@H](OC(C)=O)C(C)(C)[C@@H]7CC[C@@]6(C)[C@]4(C)CC5)CC3)c3ccc(=[N+](CC)CC)cc-3oc2c1.[Cl-]
- Drug uptake [2]: Active
- EC50 (MCF7): 28 nM
- EC50 (A2780 [1]): 7 nM
- EC50 (518A2): 11 nM
- EC50 (NIH3T3): 334 nM
- Activity (A2780 [3]): inactive
- EC50 (HT-29): 57 nM
- Activity (A2780 [4]): inactive
- Activity (A2780 [5]): Active
- Ratio EC50 [6]: 50
- EC50 (A549): 186 nM

— ChEMBL document CHEMBL3997779, “Rhodamine B conjugates of triterpenoic acids are cytotoxic mitocans even at nanomolar concentrations” (Eur J Med Chem, 2017)
